Sampled rows, rich in hits. Any-hit rate of the full collection: about 1.8%.
PAD4 inh = human PAD4 inhibitors, primary screen, biochemical, fluorescence polarization, 1536-well format; Protein-arginine deiminase type-4 (Homo sapiens), Q9UM07; recombinant PAD4, RCA probe fluorescence polarization; inhibition, % at 6.36 µM; actives 0.41% (n = 330,000);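 active means percent inhibition above a cutoff equal to the mean of all tested compounds plus 3 SD, cut at about 15% in these data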;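 further: 0% = PAD4 with RCA probe and DMSO and 100% = probe without PAD4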
Target sequence (Q9UM07 whole entry, looked up): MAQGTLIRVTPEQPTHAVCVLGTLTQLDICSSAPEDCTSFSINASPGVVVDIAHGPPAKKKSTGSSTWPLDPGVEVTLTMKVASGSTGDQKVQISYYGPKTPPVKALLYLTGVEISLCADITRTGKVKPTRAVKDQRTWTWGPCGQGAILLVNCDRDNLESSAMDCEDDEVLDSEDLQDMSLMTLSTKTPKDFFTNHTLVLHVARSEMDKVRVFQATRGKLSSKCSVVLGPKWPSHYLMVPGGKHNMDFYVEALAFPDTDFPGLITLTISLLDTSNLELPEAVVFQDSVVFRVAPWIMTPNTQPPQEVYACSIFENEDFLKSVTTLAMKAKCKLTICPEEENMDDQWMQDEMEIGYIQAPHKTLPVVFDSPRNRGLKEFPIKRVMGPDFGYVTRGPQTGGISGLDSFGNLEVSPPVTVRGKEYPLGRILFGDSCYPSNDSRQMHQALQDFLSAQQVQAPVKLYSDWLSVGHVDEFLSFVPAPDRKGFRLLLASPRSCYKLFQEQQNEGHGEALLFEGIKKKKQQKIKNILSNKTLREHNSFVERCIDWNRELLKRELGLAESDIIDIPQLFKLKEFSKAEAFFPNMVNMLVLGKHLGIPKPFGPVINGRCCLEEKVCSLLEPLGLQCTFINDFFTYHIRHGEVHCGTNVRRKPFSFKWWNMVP
GSTO1 counter = inhibitors of recombinant GSTO1, primary screen, counter-screen for RBBP9 inhibitor project, biochemical, fluorescence polarization. Glutathione S-transferase omega-1 (Homo sapiens), P78417. activity-based probe fluorescence polarization. inhibition, % at 5.96 µM. actives 1.1% (n = 300,000). AID 1974, 2009;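 active means inhibition above the campaign mean inhibition plus 3 SD, cut at about 35% in these data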;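 further: 0% = GSTO1-1 with DMSO and 100% = wells lacking GSTO1-1 enzyme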
Apaf-1 inh = inhibitors of human Apaf-1 apoptosome, primary screen, biochemical, DEVD-Rh110 fluorescence, uHTS; Apoptotic protease-activating factor 1 (Homo sapiens), O14727; reconstituted apoptosome caspase-3 activity; inhibition, % at 20 µM; actives 0.71% (n = 330,000); active means inhibition of at least 40% at 20 µM;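 further: plate controls were DMSO wells for no effect and DEVD-CHO caspase inhibitor wells for full effect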
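Material: cell-free apoptosome with Apaf-1, procaspase-3 and caspase-9; Buffer or medium: Hepes pH 7.5 with detergent and BSA; Reagent: cytochrome c trigger plus (Z-DEVD)2-Rh110 caspase-3 substrate; Times: compound with Apaf-1, dATP, procaspase-3 30 min, then 50 min reaction, room temperature; Technique: Rh110 fluorescence intensity.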
Fh CTSL1 inh = Fasciola hepatica cathepsin L1 inhibitors, primary screen, counter-screen for PFM18AAP inhibitor project, biochemical, QFRET, fluorogenic peptide substrate; recombinant F. hepatica cathepsin L1, Z-Leu-Arg-MCA fluorescence; inhibition, % at 5.96 µM; actives 0.49% (n = 300,000);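 active means inhibition above the mean of all tested compounds plus 3 SD, set per screening campaign, cut at about 17% in these data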;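 further: 0% = plate median of test compound wells and 100% = 1 µM Z-Phe-Ala-diazomethylketone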
TDP2 absorb = human TDP2 enzyme inhibitors, primary screen, biochemical, epi absorbance, recombinant enzyme; T5PNP hydrolysis, p-nitrophenol absorbance 415 nm; inhibition, % at 12.8 µM; actives 0.34% (n = 370,000);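 active means inhibition above the mean of all tested compounds plus 3 SD, set per campaign, cut at about 25% in these data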;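 further: 0% = DMSO with enzyme and 100% = buffer with substrate but no TDP2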
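Test system: human TDP2 enzyme; Input: 120 nM TDP2 per well; Buffer or medium: Mg2+-containing Tris-HCl buffer, pH 7.5; Reagent: 5 mM T5PNP; Dosing: 12.8 µM single point, 1% DMSO; Incubation: reaction 2 h, 37 °C; Detection: p-Nitrophenol epi absorbance; Read-out: % inhibition relative to enzyme-containing and enzyme-free wells; Replicates: single well per compound.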
Active calls of the source: *; nt = no result shown.

SMILES	PAD4 inh	GSTO1 counter	Apaf-1 inh	Fh CTSL1 inh	TDP2 absorb
O=C(CNC(=O)c1ccco1)OCN1C(=O)c2ccccc2C1=O	-1	37*	3	28*	-9
CCCN1/C(=C2/SC(=S)N(CC)C2=O)C=Cc2ccccc21	7	-3	20	30*	0
C#CCOCCOCCOCCNc1nc(N2CCN(C(=O)CCCCCCCCCCNC(=O)[C@H](CCCCN)n3cc(C)nn3)CC2)nc(N2CCN(C(=O)CCCCCCCCCCNC(=O)[C@@H]([C@H](C)CC)n3cc(CCCCCN)nn3)CC2)n1	-4	4	82*	3	nt
CC(/C=C1\SC(=S)N(NC(=O)c2ccc(C)cc2)C1=O)=C\c1ccccc1	-8	-7	5	1	nt
CC(C)[C@H](NC(=O)[C@H](CCCN=C(N)N)NC(=O)NC(Cc1ccccc1)C(=O)O)C(=O)NC(C=O)CCCN=C(N)N (stereo not given in full)	3	1	-10	112*	10
COc1ccc(/C=C(/NC(=O)c2ccccc2)C(=O)N/N=C/c2ccncc2)cc1	0	-2	2	5	-1
CCCC[C@H]1C2CC(OC(=O)NCc3ccc(Cl)cc3)C(C2)[C@H]2CCCCN21 (stereo not given in full)	nt	nt	nt	nt	1
CC(C)c1ncc(C(O)c2cccc3ccccc23)n1C (stereo not given)	0	36*	2	-3	-8
OCC#Cc1ncc(C(F)(F)F)cc1Cl	-2	83*	-2	0	6
CCOC(=O)NC1(NC(C)C)Oc2ccccc2O1	-2	37*	0	-2	6
Oc1c(N=Nc2nn[nH]n2)ccc2ccccc12	nt	nt	nt	nt	26*
CCCC[C@H]1C2CC(OC(=O)Nc3ccc(Cl)cc3)C(C2)[C@H]2CCCCN21 (stereo not given in full)	nt	nt	nt	nt	3
CC(=O)n1cc(N(C(=O)CCl)c2ccccc2)c2ccccc21	13	77*	7	-2	-1
O=C(N/N=C/c1sc2ccccc2c1O)c1cccc2ccccc12	-28	42*	nt	4	3
CC[n+]1c(/C=C/N(C)c2ccccc2)n(-c2ccccc2)c2ccc(-c3nc4ccccc4s3)cc21	-13	-37	82*	2	nt
CCCN1Cc2cccc(C(=O)NCc3cccs3)c2C1=O	-3	2	4	18*	1
O=C1NCCN1C(=O)c1ccco1	4	-4	8	21*	6
COCc1[nH]nc2c1C(c1ccc(F)cc1)NC2=O (stereo not given)	nt	nt	nt	nt	-9
O=C1Nc2ccc(C(F)(F)F)cc2N2CCCC12 (stereo not given)	-8	38*	38	13	nt
CCN1C(=O)c2ccccc2S(=O)c2ccc(C(=O)NCCN(CC(C)C)CC(C)C)cc21 (stereo not given)	-5	-2	7	-3	-1
CCOC(=O)c1sc(N(Cc2ccccc2)C(=O)COC(=O)c2ccccc2O)nc1C	-2	11	-4	6	-5
CCOCC(=O)Nc1cc(C(=O)OC)ccc1C(=O)OC	5	37*	-4	5	-1
COc1ccc(-c2ccc(Nc3ccc(C(=O)N4CCOCC4)cc3)nn2)cc1OC	-1	-1	4	3	7
CCOc1ccc(-n2c(SCC(=O)c3ccc4ccccc4c3)nnc2-c2ccco2)cc1	nt	nt	nt	nt	-2
CCCCN(C)S(=O)(=O)c1ccc2[nH]c(=O)oc2c1	nt	nt	nt	nt	-1
SMILES	PAD4 inh	GSTO1 counter	Apaf-1 inh	Fh CTSL1 inh	TDP2 absorb
CCOC(=O)c1c(C)[nH]c(C)c1C(=O)COC(=O)c1ccc(OC)c(OC)c1	-4	35*	3	0	9
Cc1ccc(C(C(=O)NCC2CCCO2)N(C(=O)c2snc(C(N)=O)c2N)c2ccccc2F)o1 (stereo not given)	5	8	9	19*	7
O=C(CSc1ccccn1)NCc1ccc2c(c1)OCO2	-7	3	-10	17*	-6
Cc1ccc(S(=O)(=O)N2CCOCC2)cc1C(=O)NCC1CCCO1 (stereo not given)	-1	2	13	28*	-2
COC(=O)C1=C(C)N(Cc2ccccc2C(F)(F)F)C(=NCc2ccccc2C(F)(F)F)NC1c1ccc(C(F)(F)F)cc1 (stereo not given)	nt	nt	nt	nt	3
CC(=O)OC1=C(O)C(=O)c2ccccc2C1=O	-3	59*	59*	-1	nt
CS(=O)(=O)NCCSCc1ccccc1	-4	2	-1	19*	-9
Cc1ccc(NC(=O)CSc2nc3ccccc3c(=O)n2CCCN2CCCCC2)cc1C	1	-7	55*	-1	3
CC(=O)Nc1ccc(CN2CCN(C3CCCC3)C(CCO)C2)cc1 (stereo not given)	1	6	2	-1	-1
O=C1NC(=O)C2C3C=CC(C12)C1C(=O)NC(=O)C31 (stereo not given)	nt	nt	nt	nt	3
CCC(=O)OCCNc1cc(Sc2nc3ccccc3s2)c2nonc2c1[N+](=O)[O-]	-4	4	46*	3	13
COc1ccc(/C=C(\C#N)C(=O)Nc2cccc3ncccc23)cc1OC	1	12	-1	-1	-3
COc1ccc(-c2sc3ccccc3c2-c2ccc(OCCN(C)C)cc2)cc1	-4	nt	77*	nt	-11
Cc1ccc(S(=O)(=O)CCC(=O)N(CCN2CCOCC2)c2nc3ccccc3s2)cc1	-6	7	11	11	8
CN[C@H]1C[C@H]2c3[nH]c4c(-c5cccc(C)c5)cccc4c3CCN2C[C@H]1[C@H](C)O	nt	nt	nt	nt	1
Cc1ccccc1CN1CCCCC(NC(=O)C2CCCC2)C1=O (stereo not given)	nt	nt	nt	nt	8
CN(C)CCNc1ccc(CO)c2sc3ccc(O)cc3c(=O)c12	nt	nt	nt	nt	-8
Nn1c(C2COc3ccccc3O2)n[nH]c1=S (stereo not given)	-5	35*	-9	-3	7
CN(C)[C@@H]1CCN(c2cccc3c2S(=O)(=O)N(C2CC2)CCCO3)C1	nt	nt	nt	nt	-2
COC(=O)c1cc2c(c3c4ccccc4n(S(C)(=O)=O)c13)C(=O)N(Cc1ccccc1)C2	nt	nt	nt	nt	-1
Cc1cccc(C2=CC(=O)CC(C)(C)C2=O)c1	nt	nt	nt	nt	4
COc1cc(/C=C2/C(=O)N(c3ccccc3)N=C2C)ccc1OS(=O)(=O)c1ccccc1	36*	36*	95*	-8	nt
Cc1nnc2sc(SCC(=O)N3CCCCC3)nn2c1=O	2	5	-8	1	-17

Compound activity (PubChem BioAssay)
